# An excerpt weighted towards active compounds, which were near 3.3% of everything screened.
# Cl transport mod: KCC2 cotransporter modulators, thallium flux, primary screen, cell-based, HEK293 KCC2, FluoZin-2 fluorescence, MLSMR. Solute carrier family 12 member 5 (Homo sapiens), Q9H2X9. KCC2 cells, thallium flux FluoZin-2 fluorescence. B-score of Tl+ flux slope (higher = more flux/activation; lower = inhibition) at 10 µM. actives 2.2% (n = 190,000);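 active means thallium flux slope and its plate-corrected score both differing from the plate sample mean at a set confidence after two filtering rounds, in either direction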;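 further: slope of fluorescence scaled to starting intensity during 10 to 20 s after thallium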
# ROMK primary: ROMK potassium channel modulators, primary screen, cell-based, thallium flux, MLSMR library; ATP-sensitive inward rectifier potassium channel 1 (Homo sapiens), P48048; Tet-inducible ROMK, thallium flux fluorescence; actives lie on both sides; B-score at 10 µM; actives 2% (n = 130,000);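 active means signal ratio slope over the read window, or its plate-corrected B-score, at least 3 SD from the plate mean, either direction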;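 further: B-score of the F/F0 ratio slope over 7 to 12 s after thallium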
# Target sequence (P48048 whole entry, looked up): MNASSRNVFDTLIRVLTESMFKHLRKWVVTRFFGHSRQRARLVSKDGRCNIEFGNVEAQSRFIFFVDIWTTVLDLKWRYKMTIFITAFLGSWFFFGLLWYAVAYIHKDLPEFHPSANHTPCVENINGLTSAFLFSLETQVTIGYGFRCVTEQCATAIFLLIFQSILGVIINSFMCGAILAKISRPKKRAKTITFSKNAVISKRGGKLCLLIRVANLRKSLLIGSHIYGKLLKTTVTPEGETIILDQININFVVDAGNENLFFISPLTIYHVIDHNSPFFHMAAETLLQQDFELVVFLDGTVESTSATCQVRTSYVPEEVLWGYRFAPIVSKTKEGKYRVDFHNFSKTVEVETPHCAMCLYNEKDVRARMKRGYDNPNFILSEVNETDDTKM
# ABCG2 inh: ABCG2 efflux pump inhibitors, primary screen, multiplex with ABCB1, IgMXP3 cells, flow cytometry | Broad substrate specificity ATP-binding cassette transporter ABCG2 (Homo sapiens), Q9UNQ0 | JC-1 efflux | inhibition, % at 6.6 µM | actives 0.1% (n = 190,000) | AID 1325, 2008;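 active means inhibition above 80%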;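 further: 0% = DMSO and 100% = nicardipine control wells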
#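 Incubation: cells with compound and JC-1, 10 min at 25 °C, rotating, no wash / Test system: IgMXP3 (ABCG2) plus far-red-tagged CCRF-Adr (ABCB1) cells / Compound dosing: one concentration, 6.6 µM final / Also added: JC-1 fluorescent substrate / Evaluation: efflux inhibition in percent versus controls / Detection: flow cytometry, 530 nm JC-1 signal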
# ABCB1 inh: ABCB1 efflux pump inhibitors, primary screen, cell-based, multiplex, flow cytometry, ABCG2 counter-screen; ATP-dependent translocase ABCB1 (Homo sapiens), P08183; CCRF-Adr cells, JC-1 efflux; inhibition, % at 6.6 µM; actives 0.067% (n = 190,000); in the data active means inhibition above about 40%;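 further: 0% = vehicle and 100% = reference inhibitor; higher value means more JC-1 retained so stronger ABCB1 efflux block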
# PMI act hi M6P: human PMI activators, high substrate, primary screen, biochemical, fluorescence intensity, near-saturating mannose 6-phosphate; AID 1216, 2008; Mannose-6-phosphate isomerase (Homo sapiens), P34949; actives 0.34% (n = 190,000); activation factor at 20 µM; coupled PMI enzyme assay, resazurin fluorescence, 20 min; hits give high values; 1 = untreated enzyme, 0 = substrate-free blank;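 active means activation factor of 2 or more at 20 µM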
# Target sequence (P34949 whole entry, looked up): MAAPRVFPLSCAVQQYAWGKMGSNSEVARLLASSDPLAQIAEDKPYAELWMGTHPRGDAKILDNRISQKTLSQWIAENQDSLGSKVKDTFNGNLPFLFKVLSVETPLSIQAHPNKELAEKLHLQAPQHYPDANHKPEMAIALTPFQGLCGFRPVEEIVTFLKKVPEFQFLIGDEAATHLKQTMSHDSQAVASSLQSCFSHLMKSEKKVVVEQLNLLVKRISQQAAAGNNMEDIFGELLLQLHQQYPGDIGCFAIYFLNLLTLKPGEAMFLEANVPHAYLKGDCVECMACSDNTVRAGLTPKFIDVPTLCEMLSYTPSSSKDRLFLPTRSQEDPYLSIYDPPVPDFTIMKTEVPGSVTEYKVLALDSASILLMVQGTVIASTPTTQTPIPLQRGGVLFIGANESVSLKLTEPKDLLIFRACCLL
#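 Material: human phosphomannose isomerase with PGI, G6PDH, diaphorase coupling enzymes. Quantity: 15 ng/mL PMI. Medium: HEPES pH 7.4 buffer with MgCl2 and Tween-20. Reagent: Near-saturating mannose-6-phosphate, 1.0 mM. Compound: 20 µM single dose. Times: enzyme reaction with compound 20 min at room temperature. Detection: resorufin fluorescence at Ex 544/Em 590 nm.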
# PMI activator: activators of human PMI, primary screen, biochemical, fluorescence intensity, near-Km mannose 6-phosphate | Mannose-6-phosphate isomerase (Homo sapiens), P34949 | purified human PMI, coupled resazurin fluorescence, 20 min; hits give high values; 1 = vehicle control, 0 substrate-free wells | activation factor at 20 µM | actives 0.005% (n = 190,000);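 active means activation factor of 2 or more at 20 µM, relative to plate controls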
# KCC2 sec1: KCC2 modulators in sodium-free buffer, confirmation, cell-based, HEK293 KCC2, thallium flux, secondary assay; shares compounds with Cl transport mod; FluoZin2 fluorescence; hits give high values; normalised thallium flux (F/F0 slope) at 10 µM; actives 15% (n = 3,700); AID 1713, 2009;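 active means thallium flux slope above the same plate's solvent-only control mean plus 3 SD; inconclusive means the two replicate wells disagree; inactive means no significant difference from solvent-only control wells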
# KCC2 bumet counter: thallium flux persisting under bumetanide in KCC2 cells, confirmation, counter-screen for KCC2 modulator project, cell-based, HEK293 KCC2, FluoZin2, secondary assay 3; shares compounds with Cl transport mod; HEK293-KCC2 + bumetanide/ouabain; hits give high values; normalized thallium flux at 10 µM; actives 49% (n = 3,700);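 active means thallium entry rate above the same plate's blocked-transporter control wells by more than 3 SD; inconclusive means the two repeat wells disagree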;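 further: raw slope of fluorescence over initial fluorescence between 10 and 20 s after thallium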
# KCC2 sec2: KCC2 modulators without ouabain present, confirmation, cell-based, HEK293 KCC2, thallium flux, FluoZin2, secondary assay 2; shares compounds with Cl transport mod; thallium flux FluoZin2 fluorescence; actives lie on both sides; F/F0 rise rate, 10–20 s post-thallium; normalized thallium flux at 10 µM; actives 23% (n = 3,700); AID 1715, 2009;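 active means thallium flux slope more than 3 SD above or below the plate's solvent-only control mean, mostly below; inconclusive means the two repeat wells disagreed; inactive means no significant shift from solvent-only controls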;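 further: raw slope with 0.1% DMSO as baseline and bumetanide as block control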
# HEK293 Tl flux: thallium flux modulation in parental HEK cells, confirmation, counter-screen for KCC2 modulator project, cell-based, counterscreen 1 | shares compounds with Cl transport mod | HEK293 parental cells, thallium flux FluoZin2, ouabain; baseline-ratio fluorescence slope, 10–20 s after thallium | actives 46% (n = 3,700) | thallium flux rate (normalised fluorescence) at 10 µM;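 active means thallium flux rate significantly above the same plate's solvent-only control wells, beyond their mean plus 3 SD; inconclusive means the two replicate wells gave conflicting results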
# KCC2 retest ouab: KCC2 inhibitors and activators, ouabain retest, confirmation, HEK-KCC2 cells; shares compounds with Cl transport mod; HEK293-KCC2, thallium flux FluoZin2 fluorescence; bidirectional: low = inhibitor, high = activator; raw Tl+ flux slope (below DMSO = inhibition, above = activation) at 10 µM; actives 48% (n = 3,700);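 active means thallium flux slope beyond 3 SD from same-plate DMSO control mean in most replicates, usually higher, sometimes lower; inconclusive means repeat tests gave conflicting results; inactive means no significant difference from controls in most replicates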;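 further: slope of initial-normalized fluorescence between seconds 10 and 20 after thallium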
# HEK293 Tl flux2: native HEK Tl+ uptake effects, second counter-screen – HEK cells, counterscreen 2, counter-screen for KCC2 modulator project, confirmation; shares compounds with Cl transport mod; HEK293 parental, thallium flux FluoZin-2 fluorescence slope; thallium flux slope at 10 µM; actives 33% (n = 3,700); AID 1718, 2009;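 active means thallium flux slope above the same plate's solvent-control mean plus 3 SD in both duplicate wells; inconclusive means duplicate wells that disagreed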;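 further: run without ouabain in cells lacking the KCC2 cotransporter; slope of fluorescence scaled to its starting value between 10 and 20 s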
# * = called active by the depositor; ? = inconclusive; . = no result given.
SMILES,Cl transport mod,ROMK primary,ABCG2 inh,ABCB1 inh,PMI act hi M6P,PMI activator,KCC2 sec1,KCC2 bumet counter,KCC2 sec2,HEK293 Tl flux,KCC2 retest ouab,HEK293 Tl flux2
Cc1cn(C2CC3OCC3O2)c(=O)[nH]c1=O (centres undefined),.,.,-0.8,-0.2,0.9,0.9,.,.,.,.,.,.
O=C(CSc1nnc(SCc2cccc3ccccc23)s1)N/N=C/c1c[nH]c2ccccc12,-3.92*,.,-0.6,-0.1,0.9,0.9,0.00573*,0.014*,0.0237*,0.0089*,0.0242*,?
CC(C)Cn1c(-c2ccc(C#N)cc2)nc2c1c(=O)[nH]c(=O)n2CC(C)C,.,-0.738,65.8,0.9,1,1,0.0105,0.00473,0.0318,0.00755,0.0187,0.00995
O=S(=O)(Nn1c(O)c(C=C2N=c3ccccc3=N2)sc1=S)c1ccccc1,-1.7,-0.341,.,.,.,.,.,.,.,.,.,.
O=C(Nc1nnc(-c2ccc(Cl)s2)o1)C1CCCCC1,5.22*,.,.,.,.,.,0.0134*,0.0275*,0.0335,0.0186*,0.0319*,0.0121*
CCCCCSc1nnc(-c2cc(Br)ccc2N)c(=O)[nH]1,.,-2.05,1.8,0.2,1.8,1.1,0.00738,?,0.0324,?,?,0.0102
O=C(NCc1ccc2c(c1)OCO2)c1ccc(COc2cccc(Cl)c2)o1,-6.92*,.,1.7,0.4,0.9,0.9,0.00789,0.00484,0.0351,0.004,?,0.0124
COCCSc1nnc(NC(=O)CSCc2ccccc2)s1,-0.168,.,2.3,0.3,0.8,0.7,.,.,.,.,.,.
Cc1ccc(/C=N/n2c(-c3ccccn3)n[nH]c2=S)o1,0.0399,.,.,.,.,.,.,.,.,.,.,.
COc1ccc(C=O)cc1Oc1nc(Cl)ncc1F,-0.0536,0.503,1.0,0.1,0.9,0.9,.,.,.,.,.,.
O=C(NC(=S)Nc1ccc(CN2CCOCC2)cc1)c1ccc([N+](=O)[O-])cc1,4.61*,.,4.0,1.1,0.9,0.9,0.00716,0.00969*,0.0347,0.0118*,0.0222,0.0132*
O=C(CCc1ccccc1)NNC(=S)NC(=O)c1ccccc1,9.95*,0.747,2.1,0.3,1.1,0.8,0.0253*,0.061*,0.0371,0.0299*,0.0514*,0.0151*
Cc1scc(-c2n[nH]c(=S)n2C(C)c2ccccc2)c1C (centres undefined),7.73*,.,1.9,0.7,1,1.1,0.00933,0.0403*,0.0278,0.0112*,?,?
CCC1=NN2C(=N)/C(=C\c3cccn3-c3ccc(C)c(C)c3)C(=O)N=C2S1,7.02*,2.28,-0.3,0.0,1.1,1,0.00624,0.0482*,0.0487*,0.0366*,0.0425*,0.034*
COc1ccccc1-c1nc2cc3ccccc3cc2nc1-c1ccccc1,0.0852,-0.505,0.0,0.2,0.5,0.9,.,.,.,.,.,.
Cc1ccc(CN2CCN(/N=C/c3ccc(C)s3)CC2)cc1,-0.605,.,-0.4,0.5,0.9,0.9,.,.,.,.,.,.
CCOC(=O)C(CC)(CCC(=O)O)c1csc(Nc2ccc(C)cc2)n1 (centres undefined),-2.89*,0.35,1.3,0.0,1,1,0.0175,0.00447,0.0291,0.006*,0.0145,0.00965
c1coc(CNc2c3c(nc4ccccc24)CCC3)c1,7.31*,-1.6,29.1,0.0,1,1,0.00517,0.00392,0.0279,0.00651*,0.0162*,0.00993
S=C(NCCc1ccccc1)N/N=C/c1cccc(Cl)c1Cl,4.44*,.,9.8,-0.6,1,0.9,0.00612,0.0126*,0.0387*,0.0107*,0.0298*,0.0109
CN(C)c1ccc(/C=N/N2CCN(c3ccccn3)CC2)cc1,-0.262,.,.,.,.,.,.,.,.,.,.,.
O=C(CSc1ccc2nnc(-c3cccc(F)c3)n2n1)N1CCCc2ccccc21,-0.128,.,15.9,3.2,1.2,1,.,.,.,.,.,.
C=CCn1c(O)c(N=NC(=S)Nc2ccc(OC)cc2)c2ccccc21,53.1*,1.29,0.5,0.1,1.1,1,0.00651,0.061*,0.0639*,0.0591*,0.0585*,0.0495*
CC(C)Oc1ccc(CNC(=S)N/N=C/c2ccc([N+](=O)[O-])cc2)cc1,3.59*,.,0.0,0.0,1,0.9,0.00932,0.00679,0.0338,0.00384,0.0207,0.0116
O=C(NCc1ccc(Cl)cc1)C(=O)Nc1nccs1,-0.222,0.0255,-0.8,0.1,1.1,1.1,.,.,.,.,.,.
O=C1/C(=C/c2cccs2)SC(=S)N1NS(=O)(=O)c1ccccc1,8.83*,0.883,.,.,.,.,0.0144*,0.0293*,0.0356,0.0159*,0.0257,0.0138*
O=C(CCCn1ncn2c(cc3occc32)c1=O)N1CCc2ccccc2C1,-2.81*,0.0454,0.1,0.0,1,1,0.00526,0.00494,0.0236*,0.00739,?,0.0114

# Source: PubChem (several laboratories)
